From ChEMBL document CHEMBL4689842, “EUbOPEN Chemogenomics Library wave 1” (2021)

Test system: U2OS
Experiment: Multiplex assay against U2OS
Format: toxicity, cell-based
Settings: human
In short: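 Cells stained live at seeding with Hoechst33342, BioTracker Green Microtubule Cytoskeleton Dye, MitoTracker Red and Annexin V Alexa Fluor 680 were imaged on a CQ1 microscope at 37°C and 5% CO2 after compound addition. Their classification by CellPathfinder machine-learning gating ran from Hoechst high-intensity objects versus normal cells, to healthy, pyknosed or fragmented nuclei among normal cells, to mitotic or apoptotic among pyknosed cells. Tubulin, mitochondrial-mass and membrane-permeability phenotypes are per cents of healthy-nucleus cells.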

[1] = 12 h, 1 µM, compound concentration 1 uM, replicate 1
[2] = 12 h, 1 µM, compound concentration 1 uM, replicate 2
[3] = 12 h, 10 µM, compound concentration 10 uM, replicate 1
[4] = 12 h, 10 µM, compound concentration 10 uM, replicate 2
[5] = 24 h, 1 µM, compound concentration 1 uM, replicate 1
[6] = 24 h, 1 µM, compound concentration 1 uM, replicate 2
[7] = 24 h, 10 µM, compound concentration 10 uM, replicate 1
[8] = 24 h, 10 µM, compound concentration 10 uM, replicate 2
[9] = 48 h, 1 µM, compound concentration 1 uM, replicate 1
[10] = 48 h, 1 µM, compound concentration 1 uM, replicate 2
[11] = 48 h, 10 µM, compound concentration 10 uM, replicate 1
[12] = 48 h, 10 µM, compound concentration 10 uM, replicate 2

**Q.** What does the source list for `COc1ccc(-c2ccc3ncc4c(c3c2)n(-c2ccc(N3CCNCC3)c(C(F)(F)F)c2)c(=O)n4C)cn1.O=C(O)/C=C\C(=O)O` [BGT-226]?
**A.** Population Apoptotic (%) [1]: 86%; Population Fragmented Nuclei (%) [1]: 50%; Population Healthy Nuclei (%) [1]: 10%; Population Hoechst High Intensity Objects (%) [1]: 14%; Population Membrane Permeable-Phenotype (%) [1]: 58%; Population Mitotic Cells (%) [1]: 13%; Population Normal (%) [1]: 85%; Population Pyknosed Nuclei (%) [1]: 38%; Total Cell Count [1]: 182; Population Apoptotic (%) [2]: 81%; Population Fragmented Nuclei (%) [2]: 24%; Population Healthy Nuclei (%) [2]: 45%; Population Hoechst High Intensity Objects (%) [2]: 17%; Population Membrane Permeable-Phenotype (%) [2]: 70%; Population Mitochondria Different-Phenotype (%) [2]: 94%; Population Mitotic Cells (%) [2]: 18%; Population Normal (%) [2]: 82%; Population Pyknosed Nuclei (%) [2]: 29%; Population Tubulin-Different-Phenotype (%) [2]: 94%; Total Cell Count [2]: 45; Population Apoptotic (%) [3]: 97%; Population Fragmented Nuclei (%) [3]: 33%; Population Healthy Nuclei (%) [3]: 1%; Population Hoechst High Intensity Objects (%) [3]: 13%; Population Membrane Permeable-Phenotype (%) [3]: 50%; Population Mitochondria Different-Phenotype (%) [3]: 50%; Population Mitotic Cells (%) [3]: 2%; Population Normal (%) [3]: 86%; Population Pyknosed Nuclei (%) [3]: 65%; Population Tubulin-Different-Phenotype (%) [3]: 50%; Total Cell Count [3]: 258; Population Apoptotic (%) [4]: 100%; Population Fragmented Nuclei (%) [4]: 70%; Population Healthy Nuclei (%) [4]: 9%; Population Hoechst High Intensity Objects (%) [4]: 62%; Population Membrane Permeable-Phenotype (%) [4]: 24%; Population Mitochondria Different-Phenotype (%) [4]: 32%; Population Mitotic Cells (%) [4]: 0%; Population Normal (%) [4]: 37%; Population Pyknosed Nuclei (%) [4]: 19%; Population Tubulin-Different-Phenotype (%) [4]: 24%; Total Cell Count [4]: 675; Population Apoptotic (%) [5]: 98%; Population Fragmented Nuclei (%) [5]: 47%; Population Healthy Nuclei (%) [5]: 5%; Population Hoechst High Intensity Objects (%) [5]: 14%; Population Membrane Permeable-Phenotype (%) [5]: 75%; Population Mitochondria Different-Phenotype (%) [5]: 87%; Population Mitotic Cells (%) [5]: 1%; Population Normal (%) [5]: 85%; Population Pyknosed Nuclei (%) [5]: 47%; Population Tubulin-Different-Phenotype (%) [5]: 75%; Total Cell Count [5]: 181; Population Apoptotic (%) [6]: 83%; Population Fragmented Nuclei (%) [6]: 20%; Population Healthy Nuclei (%) [6]: 40%; Population Hoechst High Intensity Objects (%) [6]: 30%; Population Membrane Permeable-Phenotype (%) [6]: 66%; Population Mitochondria Different-Phenotype (%) [6]: 91%; Population Mitotic Cells (%) [6]: 16%; Population Normal (%) [6]: 69%; Population Pyknosed Nuclei (%) [6]: 40%; Population Tubulin-Different-Phenotype (%) [6]: 91%; Total Cell Count [6]: 43; Population Apoptotic (%) [7]: 97%; Population Fragmented Nuclei (%) [7]: 39%; Population Healthy Nuclei (%) [7]: 0%; Population Hoechst High Intensity Objects (%) [7]: 15%; Population Membrane Permeable-Phenotype (%) [7]: 100%; Population Mitochondria Different-Phenotype (%) [7]: 100%; Population Mitotic Cells (%) [7]: 2%; Population Normal (%) [7]: 84%; Population Pyknosed Nuclei (%) [7]: 59%; Population Tubulin-Different-Phenotype (%) [7]: 100%; Total Cell Count [7]: 269; Population Apoptotic (%) [8]: 100%; Population Fragmented Nuclei (%) [8]: 79%; Population Healthy Nuclei (%) [8]: 10%; Population Hoechst High Intensity Objects (%) [8]: 64%; Population Membrane Permeable-Phenotype (%) [8]: 69%; Population Mitochondria Different-Phenotype (%) [8]: 60%; Population Mitotic Cells (%) [8]: 0%; Population Normal (%) [8]: 35%; Population Pyknosed Nuclei (%) [8]: 9%; Population Tubulin-Different-Phenotype (%) [8]: 60%; Total Cell Count [8]: 614; Population Fragmented Nuclei (%) [9]: 45%; Population Healthy Nuclei (%) [9]: 3%; Population Hoechst High Intensity Objects (%) [9]: 22%; Population Membrane Permeable-Phenotype (%) [9]: 80%; Population Mitochondria Different-Phenotype (%) [9]: 80%; Population Normal (%) [9]: 77%; Population Pyknosed Nuclei (%) [9]: 50%; Population Tubulin-Different-Phenotype (%) [9]: 80%; Total Cell Count [9]: 185; Population Apoptotic (%) [10]: 100%; Population Fragmented Nuclei (%) [10]: 25%; Population Healthy Nuclei (%) [10]: 35%; Population Hoechst High Intensity Objects (%) [10]: 34%; Population Membrane Permeable-Phenotype (%) [10]: 90%; Population Mitochondria Different-Phenotype (%) [10]: 90%; Population Mitotic Cells (%) [10]: 0%; Population Normal (%) [10]: 65%; Population Pyknosed Nuclei (%) [10]: 39%; Population Tubulin-Different-Phenotype (%) [10]: 90%; Total Cell Count [10]: 43; Population Apoptotic (%) [11]: 97%; Population Fragmented Nuclei (%) [11]: 40%; Population Healthy Nuclei (%) [11]: 3%; Population Hoechst High Intensity Objects (%) [11]: 18%; Population Membrane Permeable-Phenotype (%) [11]: 71%; Population Mitochondria Different-Phenotype (%) [11]: 85%; Population Mitotic Cells (%) [11]: 2%; Population Normal (%) [11]: 81%; Population Pyknosed Nuclei (%) [11]: 55%; Population Tubulin-Different-Phenotype (%) [11]: 85%; Total Cell Count [11]: 260; Population Apoptotic (%) [12]: 100%; Population Fragmented Nuclei (%) [12]: 85%; Population Healthy Nuclei (%) [12]: 12%; Population Hoechst High Intensity Objects (%) [12]: 67%; Population Membrane Permeable-Phenotype (%) [12]: 81%; Population Mitochondria Different-Phenotype (%) [12]: 72%; Population Mitotic Cells (%) [12]: 0%; Population Normal (%) [12]: 32%; Population Pyknosed Nuclei (%) [12]: 1%; Population Tubulin-Different-Phenotype (%) [12]: 72%; Total Cell Count [12]: 534
